According to BindingDB's records for PubMed 36760746 (n/a, 2023):

What follows are molecules tested against Induced myeloid leukemia cell differentiation protein Mcl-1 (Homo sapiens, UniProt Q07820) (assay: Inhibition of FITC-labelled BAK BH3 peptide to 6His-MBP tagged recombinant human MCL-1 (172 to 327 residues) expressed in Escherichia coli assessed as inhibition constant by fluorescence polarization competition assay).
Method in brief: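 Fluorescence polarization competition: compounds titrated into a mixture of MCL-1 (residues 172–327) and FITC-labelled BAK BH3 peptide. Displacement of the peptide was followed by the change in polarization, and Ki was derived from the competition titration.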

Chain of Induced myeloid leukemia cell differentiation protein Mcl-1 (Q07820 whole entry, the tested form may be a part): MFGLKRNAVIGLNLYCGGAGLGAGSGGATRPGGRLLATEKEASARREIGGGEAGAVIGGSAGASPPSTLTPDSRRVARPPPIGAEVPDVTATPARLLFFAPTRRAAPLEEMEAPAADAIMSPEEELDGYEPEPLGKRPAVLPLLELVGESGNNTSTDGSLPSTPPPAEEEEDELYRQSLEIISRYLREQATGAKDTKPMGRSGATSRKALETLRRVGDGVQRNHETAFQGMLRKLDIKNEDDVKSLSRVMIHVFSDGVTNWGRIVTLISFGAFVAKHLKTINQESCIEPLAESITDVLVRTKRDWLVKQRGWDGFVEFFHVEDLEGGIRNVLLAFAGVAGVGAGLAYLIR

Ki, > 500 µM:
CC(C)CN(c1cccc(C(=O)O)c1)S(=O)(=O)c1ccc(F)cc1 [3-(4-fluoro-N-isobutylphenyl-sulfonamido) benzoic acid]
CC(C)CN(c1cccc(C(=O)O)c1)S(=O)(=O)c1ccc(-c2ccccc2)cc1 [3-(N-isobutyl-[1,1'-biphenyl]-4-ylsulfonamido) benzoic acid]
CC(C)CN(c1cccc(C(=O)O)c1)S(=O)(=O)c1ccccc1 [3-(N-isobutylphenyl-sulfonamido) benzoic acid]
CC(C)CN(c1ccc(C(=O)O)cc1)S(=O)(=O)c1ccc(F)cc1 [4-(4-fluoro-N-isobutylphenyl-sulfonamido) benzoic acid]
CC(C)CN(c1ccc(C(=O)O)cc1)S(=O)(=O)c1ccc2ccccc2c1 [4-(N-isobutylnaphthalene-2-sulfonamido) benzoic acid]
CC(C)CN(c1ccc(C(=O)O)cc1)S(=O)(=O)c1ccccc1 [4-(N-isobutylphenyl-sulfonamido) benzoic acid]
